Results from ChEMBL document CHEMBL6134900 (J Med Chem, 2025).
Activity calls are given as the source filed them. No cut-off for these calls is given here.

How the values were obtained:
[1] = (§1) Inhibition of colony formation in human NCI-H2122 cells harboring wild type SMARCA4 incubated for 9 to 14 days by crystal violet staining based assay; assay type: functional, cell-based
Outline: (§2)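 Single cells, 0.5–2 × 10^3 per well in 6-well plates, in RPMI with 10% FBS. Grown 9–14 days in drug-containing medium, refreshed every fifth day. Fixed in 10% formalin, stained with 0.01% crystal violet. Total colony area quantified and expressed relative to DMSO. n = 3 biological replicates. IC50 ratio is wild-type over mutant.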

NCI-H2122 = assay: as §1; assay type: functional, cell-based; details: dose 0.001-10 µM, time 9-14 day; outline: as §2
[2] = target: T1, Protein cereblon/SWI/SNF-related matrix-associated actin-dependent regulator of chromatin subfamily A member 2 (Homo sapiens, UniProt P51531+Q96SW2); assay: PROTAC activity at CRBN/SMARCA2 in human NCI-H2126 cells harboring mutated SMARCA4 assessed as induction of SMARCA2 degradation incubated for 48 hrs by immunoblot analysis; assay type: cell-based
Outline: (§3)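 SMARCA4-mutant H322, HCC515, H2030 and H2126 cells were treated as indicated. SMARCA2 was immunoblotted in RIPA lysates and quantified after normalisation to β-actin. Expression is given relative to DMSO-treated cells, and Dmax was derived by nonlinear regression.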
Target sequence in this assay (P51531 whole entry, looked up, change not shown): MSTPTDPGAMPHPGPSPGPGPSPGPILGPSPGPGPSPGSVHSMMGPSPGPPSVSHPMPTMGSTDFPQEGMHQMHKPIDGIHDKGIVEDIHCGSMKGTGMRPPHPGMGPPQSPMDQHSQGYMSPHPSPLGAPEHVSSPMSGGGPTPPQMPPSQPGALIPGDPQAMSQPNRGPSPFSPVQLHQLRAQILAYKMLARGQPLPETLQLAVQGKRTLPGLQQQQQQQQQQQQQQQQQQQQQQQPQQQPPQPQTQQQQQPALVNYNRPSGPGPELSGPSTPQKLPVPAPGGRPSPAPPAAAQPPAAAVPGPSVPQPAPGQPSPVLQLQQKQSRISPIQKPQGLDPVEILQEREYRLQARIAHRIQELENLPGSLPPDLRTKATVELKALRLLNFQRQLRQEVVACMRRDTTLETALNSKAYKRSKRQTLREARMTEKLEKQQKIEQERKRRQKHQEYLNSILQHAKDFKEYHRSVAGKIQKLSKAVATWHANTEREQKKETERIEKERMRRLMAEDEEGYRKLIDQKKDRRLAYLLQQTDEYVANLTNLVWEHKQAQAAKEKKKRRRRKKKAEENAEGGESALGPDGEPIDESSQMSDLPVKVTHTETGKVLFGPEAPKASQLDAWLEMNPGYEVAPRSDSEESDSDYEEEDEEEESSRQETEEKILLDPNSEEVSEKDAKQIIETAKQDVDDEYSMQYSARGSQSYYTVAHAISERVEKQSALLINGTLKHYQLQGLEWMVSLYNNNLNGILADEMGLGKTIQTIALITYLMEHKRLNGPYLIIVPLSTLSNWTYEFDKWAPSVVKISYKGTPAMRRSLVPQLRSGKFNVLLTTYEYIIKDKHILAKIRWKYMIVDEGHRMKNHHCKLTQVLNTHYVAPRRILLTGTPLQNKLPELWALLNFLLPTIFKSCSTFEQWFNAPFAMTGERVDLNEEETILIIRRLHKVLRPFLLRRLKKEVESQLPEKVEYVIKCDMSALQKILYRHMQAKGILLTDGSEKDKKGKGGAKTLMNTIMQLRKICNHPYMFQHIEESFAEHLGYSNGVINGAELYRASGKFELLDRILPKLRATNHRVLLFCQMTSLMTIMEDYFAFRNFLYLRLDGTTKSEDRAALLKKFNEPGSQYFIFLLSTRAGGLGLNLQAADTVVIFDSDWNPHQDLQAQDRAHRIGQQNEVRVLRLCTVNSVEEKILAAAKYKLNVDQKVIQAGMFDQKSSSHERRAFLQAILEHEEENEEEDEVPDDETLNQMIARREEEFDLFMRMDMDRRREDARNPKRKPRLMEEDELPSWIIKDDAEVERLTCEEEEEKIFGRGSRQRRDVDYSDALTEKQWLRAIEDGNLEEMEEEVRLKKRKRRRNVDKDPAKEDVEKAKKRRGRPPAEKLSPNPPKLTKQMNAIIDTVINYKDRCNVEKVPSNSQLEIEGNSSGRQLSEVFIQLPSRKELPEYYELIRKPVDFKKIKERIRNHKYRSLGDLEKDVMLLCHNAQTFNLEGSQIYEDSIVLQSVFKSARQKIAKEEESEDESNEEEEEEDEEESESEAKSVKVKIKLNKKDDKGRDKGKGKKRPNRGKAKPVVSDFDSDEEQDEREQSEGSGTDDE
Target sequence in this assay (Q96SW2 whole entry, looked up, change not shown): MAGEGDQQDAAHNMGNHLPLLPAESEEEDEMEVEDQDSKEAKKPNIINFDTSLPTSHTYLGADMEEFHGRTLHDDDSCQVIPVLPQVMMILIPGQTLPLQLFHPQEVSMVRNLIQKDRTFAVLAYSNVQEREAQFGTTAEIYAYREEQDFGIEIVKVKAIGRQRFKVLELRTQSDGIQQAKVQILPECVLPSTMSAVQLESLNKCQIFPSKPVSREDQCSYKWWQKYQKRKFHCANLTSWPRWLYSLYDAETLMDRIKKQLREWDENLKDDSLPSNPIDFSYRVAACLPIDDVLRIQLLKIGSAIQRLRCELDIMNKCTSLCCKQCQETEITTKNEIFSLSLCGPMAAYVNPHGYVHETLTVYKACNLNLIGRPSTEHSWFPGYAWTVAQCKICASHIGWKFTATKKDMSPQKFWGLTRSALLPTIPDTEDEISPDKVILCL

[3] = Half life in male CD-1 (ICR) mouse at 25 mg/kg, ip measured up to 24 hrs by LC-MS/MS analysis; assay type: ADME, organism-based; details: in vivo
Outline: (§4)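 Single 25 mg/kg dose. IP vehicle was 5% DMSO/5% solutol/90% water at 1.25 mg/mL, final pH 4.39, clear solution. Oral vehicle was 0.5% methylcellulose/0.2% Tween 80 in water, opaque suspension. Plasma sampled at 0.25, 0.5, 1, 2, 4, 8 and 24 h. Plasma protein-precipitated with internal standard in acetonitrile, then LC-MS/MS. n = 3 mice per time point, mean.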

[4] = (§5) Inhibition of colony formation in human NCI-H1568 cells harboring SMARCA4 mutant incubated for 9 to 14 days by crystal violet staining based assay; assay type: functional, cell-based; outline: as §2
NCI-H1568 = assay: as §5; assay type: functional, cell-based; details: dose 0.001-10 µM, time 9-14 day; outline: as §2
[5] = Antitumor activity against human NCI-H1568 cells harboring SMARCA4 mutant xenografted in female athymic nude mouse assessed as tumor growth inhibition at 40 mg/kg, po administered once daily via gavage for 13 days relative to control; assay type: functional; details: NCI-H1568, 312 h, time 13 day, read-out: TGI
Outline: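 Cells (H1568 2 × 10^6, H2023 10 × 10^6, HCC515 5 × 10^6) in PBS:Matrigel 1:1, 200 μL, injected subcutaneously into flanks of 6–8-week-old females. Randomized at mean tumor volume 60 mm3 (H1568) or <200 mm3 (others). Dosed in 0.5% methylcellulose + 0.2–1% Tween-80, sonicated on ice. Caliper tumor volume and body weight tracked, mean ± SEM.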

[6] = target: T1, Protein cereblon/SWI/SNF-related matrix-associated actin-dependent regulator of chromatin subfamily A member 2; assay: PROTAC activity at CRBN/SMARCA2 in human NCI-H1792 cells harboring wild type SMARCA4 assessed as induction of SMARCA2 degradation incubated up to 96 hrs by immunoblot analysis; assay type: cell-based
[7] = Metabolic stability in human liver microsomes assessed as compound remaining by measuring fold change in absence of NADPH measured after 60 mins by LC-MS/MS analysis; assay type: ADME, Microsome; details: 1 h
Outline: (§6)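 Microsomes at 0.5 mg protein/mL preincubated with compound for 10 min at 37 °C. The NCF60 control received 100 mM potassium phosphate buffer in place of the NADPH regenerating system and was incubated 1 h at 37 °C. Quenched with cold acetonitrile containing tolbutamide and labetalol internal standards, centrifuged, supernatant analyzed by LC-MS/MS. Fraction remaining reported.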

NCI-H1693 = assay: Inhibition of colony formation in human NCI-H1693 cells harboring SMARCA4 mutant incubated for 9 to 14 days by crystal violet staining based assay; assay type: functional, cell-based; details: for inhibition: dose 0.001-10 µM, time 9-14 day; outline: as §2
[8] = AUC (0 to last) in male CD-1 (ICR) mouse at 25 mg/kg, ip measured up to 24 hrs by LC-MS/MS analysis; assay type: ADME, organism-based; details: in vivo; outline: as §4
[9] = target: T1, Protein cereblon/SWI/SNF-related matrix-associated actin-dependent regulator of chromatin subfamily A member 2; assay: PROTAC activity at CRBN/SMARCA2 in human HCC515 cells harboring mutated SMARCA4 assessed as induction of SMARCA2 degradation incubated for 48 hrs by immunoblot analysis; assay type: cell-based; outline: as §3
Target sequence in this assay (P51531 whole entry, looked up, change not shown): as the sequence (P51531 whole entry, looked up, change not shown) above
Target sequence in this assay (Q96SW2 whole entry, looked up, change not shown): as the sequence (Q96SW2 whole entry, looked up, change not shown) above

[10] = target: T1, Protein cereblon/SWI/SNF-related matrix-associated actin-dependent regulator of chromatin subfamily A member 2; assay: PROTAC activity at CRBN/SMARCA2 in human H322 cells harboring mutated SMARCA4 assessed as induction of SMARCA2 degradation incubated for 48 hrs by immunoblot analysis; assay type: cell-based; outline: as §3
Target sequence in this assay (P51531 whole entry, looked up, change not shown): as the sequence (P51531 whole entry, looked up, change not shown) above
Target sequence in this assay (Q96SW2 whole entry, looked up, change not shown): as the sequence (Q96SW2 whole entry, looked up, change not shown) above

[11] = Cmax in male CD-1 (ICR) mouse at 25 mg/kg, po measured up to 24 hrs by LC-MS/MS analysis; assay type: ADME, organism-based; details: in vivo; outline: as §4
[12] = AUC (0 to last) in male CD-1 (ICR) mouse at 25 mg/kg, po measured up to 24 hrs by LC-MS/MS analysis; assay type: ADME, organism-based; details: in vivo; outline: as §4
[13] = target: T1, Protein cereblon/SWI/SNF-related matrix-associated actin-dependent regulator of chromatin subfamily A member 2; assay: PROTAC activity at CRBN/SMARCA2 in human NCI-H1792 cells harboring wild type SMARCA4 assessed as induction of SMARCA2 degradation incubated for 24 hrs by immunoblot analysis; assay type: cell-based
Outline: (§7)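 H1792 (SMARCA4-WT) cells in RPMI with 10% FBS were treated with 1 nM–10 μM for 24 or 48 h. Cells were lysed in RIPA and immunoblotted for SMARCA2, SMARCA4 and β-actin. Bands were quantified and normalised to β-actin, with DMSO set at 100%. DC50 and Dmax were derived by nonlinear regression. n = 3 biological replicates.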
Target sequence in this assay (P51531 whole entry): as the sequence (P51531 whole entry, looked up, change not shown) above
Target sequence in this assay (Q96SW2 whole entry): as the sequence (Q96SW2 whole entry, looked up, change not shown) above

HCC44 = assay: (§8) Inhibition of colony formation in human HCC44 cells harboring wild type SMARCA4 incubated for 9 to 14 days by crystal violet staining based assay; assay type: functional, cell-based; details: dose 0.001-10 µM, time 9-14 day; outline: as §2
[14] = as §8; assay type: functional, cell-based; outline: as §2
[15] = Cmax in male CD-1 (ICR) mouse at 25 mg/kg, ip measured up to 24 hrs by LC-MS/MS analysis; assay type: ADME, organism-based; details: in vivo; outline: as §4
[16] = target: T2, Protein cereblon/SWI/SNF-related matrix-associated actin-dependent regulator of chromatin subfamily A member 4 (Homo sapiens, UniProt P51532+Q96SW2); assay: PROTAC activity at CRBN/SMARCA4 in human NCI-H1792 cells harboring wild type SMARCA4 assessed as induction of SMARCA4 degradation incubated for 48 hrs by immunoblot analysis; assay type: cell-based; outline: as §7
T2 sequence (P51532 whole entry): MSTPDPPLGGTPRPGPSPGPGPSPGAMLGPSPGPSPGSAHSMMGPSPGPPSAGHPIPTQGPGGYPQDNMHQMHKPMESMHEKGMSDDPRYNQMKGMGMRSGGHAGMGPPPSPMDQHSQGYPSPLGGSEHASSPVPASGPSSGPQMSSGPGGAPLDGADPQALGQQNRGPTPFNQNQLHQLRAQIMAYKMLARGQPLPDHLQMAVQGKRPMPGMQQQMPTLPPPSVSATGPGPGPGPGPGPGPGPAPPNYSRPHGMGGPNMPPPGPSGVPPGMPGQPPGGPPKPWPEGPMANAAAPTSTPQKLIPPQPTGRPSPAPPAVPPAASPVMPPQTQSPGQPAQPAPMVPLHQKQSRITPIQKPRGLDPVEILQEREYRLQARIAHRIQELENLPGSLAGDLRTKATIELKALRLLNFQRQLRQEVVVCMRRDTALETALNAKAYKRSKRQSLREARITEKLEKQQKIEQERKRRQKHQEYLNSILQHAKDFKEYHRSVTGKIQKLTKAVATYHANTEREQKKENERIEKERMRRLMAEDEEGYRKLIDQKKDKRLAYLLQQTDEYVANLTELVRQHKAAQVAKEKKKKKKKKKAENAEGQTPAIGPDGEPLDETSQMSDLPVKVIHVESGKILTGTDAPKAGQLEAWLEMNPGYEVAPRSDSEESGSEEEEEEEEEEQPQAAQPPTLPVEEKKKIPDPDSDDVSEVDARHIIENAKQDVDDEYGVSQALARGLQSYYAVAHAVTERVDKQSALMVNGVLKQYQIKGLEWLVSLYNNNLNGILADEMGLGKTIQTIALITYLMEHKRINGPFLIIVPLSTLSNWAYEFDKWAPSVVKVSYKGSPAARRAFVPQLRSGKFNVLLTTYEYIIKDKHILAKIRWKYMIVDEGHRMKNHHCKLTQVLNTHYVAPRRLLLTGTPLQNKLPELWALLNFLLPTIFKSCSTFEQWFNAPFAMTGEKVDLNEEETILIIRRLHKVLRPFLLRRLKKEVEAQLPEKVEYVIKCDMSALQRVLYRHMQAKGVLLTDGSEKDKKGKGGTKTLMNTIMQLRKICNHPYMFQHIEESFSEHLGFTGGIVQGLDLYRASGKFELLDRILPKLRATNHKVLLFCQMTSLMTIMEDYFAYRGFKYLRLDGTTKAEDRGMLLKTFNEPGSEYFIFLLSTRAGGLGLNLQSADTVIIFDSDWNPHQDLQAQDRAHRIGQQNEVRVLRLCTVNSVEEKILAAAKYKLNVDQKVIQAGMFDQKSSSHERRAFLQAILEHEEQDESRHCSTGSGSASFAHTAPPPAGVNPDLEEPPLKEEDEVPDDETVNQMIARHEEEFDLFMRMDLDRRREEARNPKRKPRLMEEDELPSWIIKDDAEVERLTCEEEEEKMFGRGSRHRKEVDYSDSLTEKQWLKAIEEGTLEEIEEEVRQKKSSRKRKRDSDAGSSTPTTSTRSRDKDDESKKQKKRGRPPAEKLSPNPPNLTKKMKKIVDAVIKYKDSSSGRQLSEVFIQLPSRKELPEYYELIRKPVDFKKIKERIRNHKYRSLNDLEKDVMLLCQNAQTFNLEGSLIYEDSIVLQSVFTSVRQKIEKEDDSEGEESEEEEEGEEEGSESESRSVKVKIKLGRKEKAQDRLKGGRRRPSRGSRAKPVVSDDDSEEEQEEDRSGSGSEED
T2 sequence (Q96SW2 whole entry): as the sequence (Q96SW2 whole entry, looked up, change not shown) above

[17] = target: T1, Protein cereblon/SWI/SNF-related matrix-associated actin-dependent regulator of chromatin subfamily A member 2; assay: PROTAC activity at CRBN/SMARCA2 in human NCI-H1792 cells harboring wild type SMARCA4 assessed as induction of SMARCA2 degradation incubated for 48 hrs by immunoblot analysis; assay type: cell-based; outline: as §7
Target sequence in this assay (P51531 whole entry): as the sequence (P51531 whole entry, looked up, change not shown) above
Target sequence in this assay (Q96SW2 whole entry): as the sequence (Q96SW2 whole entry, looked up, change not shown) above

[18] = Metabolic stability in mouse liver microsomes assessed as compound remaining by measuring fold change in absence of NADPH measured after 60 mins by LC-MS/MS analysis; assay type: ADME, Microsome; details: 1 h; outline: as §6
[19] = target: T1, Protein cereblon/SWI/SNF-related matrix-associated actin-dependent regulator of chromatin subfamily A member 2; assay: PROTAC activity at CRBN/SMARCA2 in human NCI-H2030 cells harboring mutated SMARCA4 assessed as induction of SMARCA2 degradation incubated for 48 hrs by immunoblot analysis; assay type: cell-based; outline: as §3
Target sequence in this assay (P51531 whole entry, looked up, change not shown): as the sequence (P51531 whole entry, looked up, change not shown) above
Target sequence in this assay (Q96SW2 whole entry, looked up, change not shown): as the sequence (Q96SW2 whole entry, looked up, change not shown) above

[20] = AUC (0 to infinity) in male CD-1 (ICR) mouse at 25 mg/kg, ip measured up to 24 hrs by LC-MS/MS analysis; assay type: ADME, organism-based; details: in vivo; outline: as §4
[21] = target: T2, Protein cereblon/SWI/SNF-related matrix-associated actin-dependent regulator of chromatin subfamily A member 4; assay: PROTAC activity at CRBN/SMARCA4 in human NCI-H1792 cells harboring wild type SMARCA4 assessed as induction of SMARCA4 degradation incubated for 24 hrs by immunoblot analysis; assay type: cell-based; outline: as §7

SMILES | inhibition (NCI-H2122) | DC50 [2] [nM] | t1/2 [3] [h] | IC50 [4] [nM] | inhibition (NCI-H1568) | Activity [6] | fold change (FC) [7] | IC50 (NCI-H1693) [nM] | inhibition (NCI-H1693) | AUClast [8] [ng·h/mL] | DC50 [9] [nM] | DC50 [10] [nM] | Cmax [11] [ng/mL] | AUClast [12] [ng·h/mL] | DC50 [13] [nM] | inhibition (HCC44) | IC50 [14] [nM] | Cmax [15] [ng/mL] | DC50 [16] [nM] | DC50 [17] [nM] | also measured
Nc1nnc(-c2ccccc2O)cc1N1CCN(Cc2ccc(N3CCC(CN4CCN(c5ccc6c(c5)C(=O)N(C5CCC(=O)NC5=O)C6=O)CC4)CC3)c(F)c2)CC1 (stereo unspecified) | Dose-dependent-effect | 1.2 | 44.8 | 78 | Dose-dependent-effect | Active | 0.33 | 78 | Dose-dependent-effect | 23213.7 | 10.6 | 6.4 | 649.3 | 12079.3 | 69 | Dose-dependent-effect | 10000 | 1756.3 | 381 | 60 | IC50 ([1]; dose 0.001-10 µM, time 9-14 day): 10000 nM; inhibition in vivo at 40 mg/kg [5]: 27.6%; fold change (FC) [18]: 0.935; DC50 [19]: 12.7 nM; AUC [20]: 68813 ng·h/mL; DC50 [21]: 135 nM
Nc1nnc(-c2ccccc2O)cc1N1CCN(Cc2ccc(N3CCN(CCOc4cccc5c4C(=O)N(C4CCC(=O)NC4=O)C5=O)CC3)c(F)c2)CC1 (stereo unspecified) | Dose-dependent-effect | 1.6 | 13 | 11 | Dose-dependent-effect | Active; More Potent And Fastest Degradation Observed | 0.501 | 11 | Dose-dependent-effect | 19365.3 | 1.2 | 1 | 587 | 4743 | 8.1 | Dose-dependent-effect | 9100 | 2039.7 | 149 | 16 | IC50 ([1]; Homo sapiens, NCI-H2122, read-out: IC50): 9100 nM; fold change (FC) [18]: 0.368; DC50 [19]: 10.3 nM; AUC [20]: 27108.3 ng·h/mL; DC50 [21]: 19 nM
